Screens deposited in PubChem BioAssay by several laboratories.
NR2E3 ag-1 – agonists of human NR2E3 nuclear receptor; Q9Y5X4; CHO-S Gal4-NCOR/VP16-NR2E3 two-hybrid, luciferase; inhibition of corepressor binding, % at 3.98 µM; 360,000 tested, 0.35% active;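 active means inhibition above the mean of all tested compounds plus 3 SD, cut at about 70% in these data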;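 further: 0% = DMSO with NR2E3 transfected cells and 100% = cells lacking NR2E3 construct; higher means lower luciferase signal from less NR2E3 corepressor binding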
PG9 Ab binder – binds the HIV-1 gp120 antibody PG9. AID 624416. 360,000 tested, 0.43% active. TR-FRET gp120-PG9 antibody binding. inhibition, % at 6.7 µM; in the data active means inhibition above about 8.5%
NR2E3 ag-2 – NR2E3 (human) agonism; Q9Y5X4; GST-NR2E3/biotin-RetCOR TR-FRET, 1536-well; inhibition of corepressor binding, % at 4.78 µM; 320,000 tested, 0.12% active;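 active means percent inhibition above the cutoff of mean plus 3 SD of all tested compounds, set per screening campaign, cut at about 20% in these data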;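 further: 0% = DMSO wells and 100% = biotin wells as full block of FRET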
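Test system – NR2E3–RetCOR corepressor complex · Quantity – NR2E3 fusion 1.35 nM · Buffer or medium – Tris pH 7.5 · Incubation – Compound–protein incubation for 5 h at 4 °C · Technique – TR-FRET, Eu(K)-anti-GST donor, streptavidin-D2 acceptor, ex 340, em 617/671 nm · Evaluation – percent inhibition of 671/617 nm emission ratio versus biotin and DMSO controls · Plate – 1536-well format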
NR1D1 modulator – modulators of human Rev-erb alpha DNA binding; activity, % at 10 µM; Rev-erbα–FITC-DNA binding, fluorescence polarization, 90 min; 370,000 tested, 0.79% active; P20393;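 active means activity above about 14%, limit read from the data; passing the limit was not always enough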;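 further: 0% = DMSO wells with 35 nM protein and 100% = DMSO wells with 750 nM protein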
MC4R antagonist – blocks human MC4R cAMP signaling; MC4R-expressing cells, MTII-stimulated cAMP, LANCE TR-FRET; AID 540295; 360,000 tested, 0.48% active; inhibition, % at 6.5 µM;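 active means inhibition above its plate's cutoff, the mean of tested wells on that plate plus 3 SD, cut at about 29% in these data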;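 further: 0% = Melanotan II alone and 100% = Melanotan II plus saturating MCL0020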
Target sequence (P32245 whole entry, looked up): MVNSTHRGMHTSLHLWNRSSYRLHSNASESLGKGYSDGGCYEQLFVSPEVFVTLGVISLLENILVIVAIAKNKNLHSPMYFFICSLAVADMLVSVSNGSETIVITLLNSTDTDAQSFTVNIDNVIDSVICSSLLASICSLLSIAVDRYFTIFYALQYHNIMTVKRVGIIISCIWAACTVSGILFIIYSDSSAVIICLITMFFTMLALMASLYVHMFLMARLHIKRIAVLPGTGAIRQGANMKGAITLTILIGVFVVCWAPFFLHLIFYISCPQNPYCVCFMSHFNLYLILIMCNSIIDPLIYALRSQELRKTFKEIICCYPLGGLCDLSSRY
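Assay system: U2OS cells stably expressing human melanocortin 4 receptor (MC4R) / Dosing: 6.5 µM / Timing: compound 30 min, challenge 1 h, detection 1 h / Measured by: Eu-cAMP/anti-cAMP TR-FRET, emission 671 nm / Replicates: singlicate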
MC4R barr agon – agonists of human melanocortin 4 receptor (MC4R) beta-arrestin; U2OS MC4R beta-arrestin complementation, luminescence; percent of melanotan II response, DMSO zero; activation, % at 8.9 µM; 360,000 tested, 0.98% active; AID 540308;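 active means activation above a per-plate cutoff, the mean activation of sample wells on that plate plus 3 SD, cut at about 8% in these data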
PG9 bind confirm – confirmation of small molecules binding HIV-1 gp120 antibody PG9. shares compounds with PG9 Ab binder. 1,500 tested, 90% active. inhibition, % at 6.7 µM. TR-FRET PG9 antibody binding, biochemical; in the data active means inhibition above about 9%
PGV04 counter – PGV04 control antibody binding, counter-screen; 1,500 tested, 95% active; shares compounds with PG9 Ab binder; AID 651604; inhibition, % at 6.7 µM; TR-FRET PGV04 antibody-gp120 binding, biochemical; in the data active means inhibition above about 9.5%
PG9 binder DR – small molecules binding HIV-1 gp120 antibody PG9; IC50, µM; shares compounds with PG9 Ab binder; TR-FRET PG9 antibody-gp120 binding inhibition; 95 tested, under 10 active; AID 651848; in the data active means IC50 below about 10 µM
PGV04 binding DR – PGV04 binding, dose response counter-screen; 95 tested, 20% active; shares compounds with PG9 Ab binder; TR-FRET binding to control antibody PGV04; AID 651937; IC50, µM
PG126 binding DR – binds control antibody PG126 in PG9 counter-screen; shares compounds with PG9 Ab binder; TR-FRET binding to antibody PG126, counterscreen; IC50, µM; 95 tested, 20% active
* marks the source's active call; other numbers are inactive results; nt = no result given. This is a sample that favours compounds with a hit; in the whole collection about 2.7% have one here. Unless noted, no stated cut-off is given here; in the data, active means IC50 below about 9 µM; inactive means the rest.

SMILES	NR2E3 ag-1	PG9 Ab binder	NR2E3 ag-2	NR1D1 modulator	MC4R antagonist	MC4R barr agon	PG9 bind confirm	PGV04 counter	others
Cc1cccc(C)c1NC(=O)CSc1cc(C(=O)c2nccn2C)c2ccccc2n1	10	14*	2	-1	14	1	41*	58*
CN(C)S(=O)(=O)c1ccc(-c2csc(N/N=C/c3ccco3)n2)cc1	-2	-1	-2	3	8	3	nt	nt
CCOCCCNCc1cccc(OCc2ccc(F)cc2)c1	-2	-1	-1	5	16	0	nt	nt
COc1ccc(/C=C/C(=O)Oc2cccc(/C=N/NC(=O)COc3c(C)cccc3C)c2)cc1	-85	9.5*	-1	6	-2	6	11*	16*
COC(=O)c1cc2occc2n1CC(=O)Nc1cc(OC)cc(OC)c1	6	1	1	1	-3	0	nt	nt
CC(C(=O)NCc1ccco1)n1nc(-c2ccccc2)c2cc(Cl)ccc21 (centres undefined)	-16	9.9*	1	12	4	2	14*	22*
Cn1c(=O)n(C)c2cc(S(=O)(=O)NCc3ccccc3)ccc21	-19	0	-2	-8	7	-1	nt	nt
N#Cc1ccc(-c2nc3ccc(Br)cn3c2Cc2cccc(Cl)c2)cc1	-42	2	nt	7	nt	nt	nt	nt
Cc1ccccc1NC(=O)c1sc2nc3c(c(-c4ccco4)c2c1N)CCC3	-101	5	9	-23	14	0	nt	nt
CCOc1ccc(NC(=O)c2ccc(NS(=O)(=O)c3cccc4cccnc34)cc2)cc1	-41	-1	nt	3	1	-1	nt	nt
Cc1c(-c2ccccc2)nnn1-c1ccc(F)c(Cl)c1	nt	0	nt	1	nt	nt	nt	nt
O=C(CCCn1c(SCc2cccc(F)c2)nc2ccccc2c1=O)NCC1CCCO1 (centres undefined)	3	13*	-2	0	1	-2	9.5*	13*
O=P(O)(O)CCP(=O)(c1ccccc1)c1ccccc1	14	-2	4	-2	-2	1	nt	nt
NS(=O)(=O)c1ccc(CCNC(=O)c2ccc(-c3ccccc3)cc2)cc1	0	12*	0	-2	1	-2	21*	14*	PG9 binder DR=>67;PGV04 binding DR=>67;PG126 binding DR=>67
Nc1ccc(-c2nc3ccc(-c4nc5ccccc5o4)cc3[nH]2)cc1	-62	10*	3	-9	11	4	10*	20*
Cc1ccc2cc(CN(C(=O)c3cccs3)c3ccccc3)c(=O)[nH]c2c1	-1	14*	7	21	-3	1	21*	33*
COc1cccc(C2C(C(=O)c3cc4cccc(OC)c4o3)=C(O)C(=O)N2c2cc(C)on2)c1OC (centres undefined)	-52	14*	14	-3	9	0	22*	36*
CCOc1cccc2cc(C(=O)Nc3cc(C)on3)c(=O)oc12	-19	15*	5	9	5	1	33*	37*
N#Cc1cc2c(nc1SCC(=O)NCc1ccc3c(c1)OCO3)CCCCC2	15	14*	0	11	2	-1	17*	26*
O=C(COC(=O)c1ccccc1O)NCCCc1ccccc1	1	-1	-3	-5	-7	0	nt	nt
COc1ccc(N2CCN(C(=O)CCCn3c(=O)[nH]c4cc(Cl)ccc4c3=O)CC2)cc1	-23	-5	0	-5	14	0	nt	nt
Cc1ccc(NC(=O)CSc2nc3sc(C)cc3c(=O)n2C)cc1	-10	17*	0	0	-6	-1	16*	26*
N#Cc1c(NC(=O)C2CC=CCC2C(=O)O)sc2c1CCCCCC2 (centres undefined)	-12	11*	6	1	3	0	9.0*	9.4*
Cc1nc(SCC(=O)NC(C)c2ccccc2)c2oc3ccccc3c2n1 (centres undefined)	-12	15*	1	14	5	0	5	9.6*
N#Cc1c(-c2ccncc2)cc(-c2ccc(F)cc2)nc1N	3	33*	2	13	14	1	8.9*	26*
SMILES	NR2E3 ag-1	PG9 Ab binder	NR2E3 ag-2	NR1D1 modulator	MC4R antagonist	MC4R barr agon	PG9 bind confirm	PGV04 counter	others
CCOC(=O)C(C)Sc1nc2c(cnn2-c2ccc(C)cc2)c(=O)[nH]1 (centres undefined)	-33	0	3	1	-23	-2	nt	nt
CCCCNc1nc2c(S(=O)(=O)c3ccccc3)nnn2c2ccccc12	15	29*	8	16	20	2	58*	75*
COc1ccccc1C(=O)Nc1ccc2c(C)cc(=O)oc2c1	-135	17*	4	4	1	-2	20*	30*
CCCn1c(=O)c(C(=O)NCC2CCCO2)c(O)c2ccccc21 (centres undefined)	-21	8.6*	4	9	1	-3	12*	16*
CC(C)CCOc1ncnc2c1sc1nc3c(cc12)CSC(C)(C)C3	-18	26*	nt	19	9	-3	5	29*
CN(c1ccc(F)cc1)S(=O)(=O)c1ccc2[nH]cc(C(=O)O)c(=O)c2c1	-33	9.6*	1	-5	-5	-1	16*	19*
Cc1cc(C(F)(F)F)c(C#N)c(SCC(=O)Nc2nc3ccccc3s2)n1	31	-1	-1	7	3	0	nt	nt
Cc1cc(NC(=O)CSc2nc3c(sc4ccccc43)c(=O)n2CCc2ccccc2)n[nH]1	6	0	1	8	3	2	nt	nt
Cc1ccc(-c2nn(-c3ccccc3)cc2C(=O)OCC(=O)Nc2ncc(Cl)cc2Cl)cc1	-20	20*	1	18	2	0	12*	27*
O=c1c(Br)c(Br)cnn1-c1ccccc1	34	13*	nt	1	24	3	18*	28*
CCS(=O)(=O)N1CCC2(CC1)OCCN2S(=O)(=O)c1ccc(C)cc1	-22	0	-1	3	5	-4	nt	nt
COc1cc(Cl)ccc1OCc1cc(C(=O)N2CCCCCC2)no1	-66	0	-4	5	5	-1	nt	nt
